# In ChEMBL document CHEMBL2346664, “Synthesis, characterization and in vitro anticancer evaluation of novel 1,2,4-triazolin-3-one derivatives” (2013):
# Calls of active or inactive are those of the source. No cut-off for these calls is given here.
# How the values were obtained:
# [1] = system: SF-268; test: Growth inhibition of human SF268 cells assessed as cell growth at 10 '-5 M after 48 hrs by sulforhodamine B assay; type: functional; details: SF-268, 48 h, read-out: Activity
# [2] = system: SR; test: Growth inhibition of human SR cells assessed as cell growth at 10 '-5 M after 48 hrs by sulforhodamine B assay; type: functional; details: read-out: Activity
# [3] = system: A549; test: Growth inhibition of human A549 cells assessed as cell growth at 10 '-5 M after 48 hrs by sulforhodamine B assay; type: functional; details: A549, 48 h, read-out: Activity
# Outline: (§1)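 Percent growth at each of the five concentrations of the 48 h continuous-exposure NCI SRB screen. Drug stocks were in DMSO at 400× the top final concentration and diluted in medium with gentamicin. Growth was calculated as [(Ti-Tz)/(C-Tz)]×100 when Ti ≥ Tz, or [(Ti-Tz)/Tz]×100 when Ti < Tz. Tz plates were fixed at drug addition; untreated wells served as control. Absorbance was read at 515 nm.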
# [4] = system: M14; test: Growth inhibition of human M14 cells assessed as cell growth at 10 '-6 M after 48 hrs by sulforhodamine B assay; type: functional; details: M14, 48 h, read-out: Activity
# [5] = system: OVCAR-5; test: Growth inhibition of human OVCAR5 cells assessed as growth inhibition at 10 uM after 48 hrs by sulforhodamine B assay; type: functional; details: OVCAR-5, 48 h, read-out: GI
# [6] = system: M14; test: Growth inhibition of human M14 cells assessed as growth inhibition at 10 uM after 48 hrs by sulforhodamine B assay; type: functional; details: M14, 48 h, read-out: GI
# [7] = system: SF-268; test: Growth inhibition of human SF268 cells assessed as growth inhibition at 10 uM after 48 hrs by sulforhodamine B assay; type: functional; details: SF-268, 48 h, read-out: GI
# [8] = system: HL-60(TB); test: Growth inhibition of human HL-60(TB) cells assessed as growth inhibition at 10 uM after 48 hrs by sulforhodamine B assay; type: functional, cell-based
# Outline: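 NCI DTP single high-dose primary screen at 10^-5 M across 60 human tumour lines. Growth percent of treated cells is taken relative to untreated controls: values of 0–100 indicate growth inhibition and values below 0 indicate cytotoxicity. Both growth percent and percentage growth inhibition are reported.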
# [9] = Growth inhibition of human Hs 578T cells assessed as cell growth at 10 '-4 M after 48 hrs by sulforhodamine B assay; type: functional; details: read-out: Activity
# [10] = system: SNB-19; test: Growth inhibition of human SNB19 cells assessed as cell growth at 10 '-6 M after 48 hrs by sulforhodamine B assay; type: functional; details: SNB-19, 48 h, read-out: Activity
# [11] = system: KM12; test: Growth inhibition of human KM12 cells assessed as cell growth at 10 '-6 M after 48 hrs by sulforhodamine B assay; type: functional; details: KM12, 48 h, read-out: Activity
# [12] = system: BT-549; test: Growth inhibition of human BT549 cells assessed as cell growth at 10 '-7 M after 48 hrs by sulforhodamine B assay; type: functional; details: BT-549, 48 h, read-out: Activity; outline: as §1
# [13] = system: OVCAR-4; test: Growth inhibition of human OVCAR4 cells assessed as cell growth at 10 '-7 M after 48 hrs by sulforhodamine B assay; type: functional; details: OVCAR-4, 48 h, read-out: Activity
# [14] = system: IGROV-1; test: Growth inhibition of human IGROV1 cells assessed as cell growth at 10 '-7 M after 48 hrs by sulforhodamine B assay; type: functional; details: IGROV-1, 48 h, read-out: Activity
# [15] = system: SK-MEL-5; test: Growth inhibition of human SK-MEL-5 cells assessed as cell growth at 10 '-7 M after 48 hrs by sulforhodamine B assay; type: functional; details: SK-MEL-5, 48 h, read-out: Activity
# [16] = system: SK-OV-3; test: Growth inhibition of human SKOV3 cells assessed as cell growth at 10 '-4 M after 48 hrs by sulforhodamine B assay; type: functional; details: SK-OV-3, 48 h, read-out: Activity
# [17] = system: OVCAR-8; test: Growth inhibition of human OVCAR8 cells assessed as cell growth at 10 '-4 M after 48 hrs by sulforhodamine B assay; type: functional; details: OVCAR-8, 48 h, read-out: Activity
# [18] = system: KM12; test: Growth inhibition of human KM12 cells assessed as cell growth at 10 '-4 M after 48 hrs by sulforhodamine B assay; type: functional; details: KM12, 48 h, read-out: Activity
# [19] = system: BT-549; test: Growth inhibition of human BT549 cells after 48 hrs by sulforhodamine B assay; type: functional; details: BT-549, 48 h
# Outline: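 NCI 60-cell-line five-dose screen at 0.01, 0.1, 1, 10 and 100 µM final. Cells were plated at 5,000–40,000/well and grown 24 h at 37 °C, 5% CO2, then exposed to drug continuously for 48 h. Adherent cells were fixed with cold TCA (10% final) and stained with SRB; absorbance read at 515 nm. GI50 is the concentration where [(Ti-Tz)/(C-Tz)]×100 = 50, with Tz plates fixed at drug addition.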
# [20] = Growth inhibition of human NCI-ADR-RES cells after 48 hrs by sulforhodamine B assay; type: functional
# Outline: (§2)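 NCI 60-cell-line five-dose screen. Cells were plated at 5,000–40,000/well by doubling time and grown 24 h at 37 °C, 5% CO2. Time-zero plates were TCA-fixed. Drug from DMSO stock was tested at 0.01, 0.1, 1, 10 and 100 µM final for 48 h continuous exposure. Read-out was SRB at 515 nm. GI50 is the concentration giving 50% reduction in net protein increase versus untreated control.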
# [21] = system: HCT-116; test: Growth inhibition of human HCT116 cells assessed as cell growth at 10 '-4 M after 48 hrs by sulforhodamine B assay; type: functional; details: HCT-116, 48 h, read-out: Activity
# [22] = Growth inhibition of human HCC2998 cells assessed as cell growth at 10 '-4 M after 48 hrs by sulforhodamine B assay; type: functional; details: HCC 2998, 48 h, read-out: Activity
# [23] = system: MOLT-4; test: Growth inhibition of human MOLT4 cells assessed as cell growth at 10 '-4 M after 48 hrs by sulforhodamine B assay; type: functional; details: MOLT-4, 48 h, read-out: Activity
# [24] = system: UO-31; test: Growth inhibition of human UO31 cells assessed as cell growth at 10 '-5 M after 48 hrs by sulforhodamine B assay; type: functional; details: UO-31, 48 h, read-out: Activity
# [25] = Growth inhibition of human HCC2998 cells after 48 hrs by sulforhodamine B assay; type: functional; details: HCC 2998, 48 h; outline: as §2
# [26] = system: SK-MEL-5; test: Growth inhibition of human SK-MEL-5 cells assessed as cell growth at 10 '-5 M after 48 hrs by sulforhodamine B assay; type: functional; details: SK-MEL-5, 48 h, read-out: Activity
# [27] = system: OVCAR-8; test: Growth inhibition of human OVCAR8 cells assessed as cell growth at 10 '-8 M after 48 hrs by sulforhodamine B assay; type: functional; details: OVCAR-8, 48 h, read-out: Activity
# [28] = system: UACC-257; test: Growth inhibition of human UACC257 cells assessed as cell growth at 10 '-8 M after 48 hrs by sulforhodamine B assay; type: functional; details: UACC-257, 48 h, read-out: Activity
# [29] = system: SK-MEL-5; test: Growth inhibition of human SK-MEL-5 cells assessed as cell growth at 10 '-8 M after 48 hrs by sulforhodamine B assay; type: functional; details: SK-MEL-5, 48 h, read-out: Activity
# [30] = read-out: LD50 (the source's name)
smiles,measurement,setting,value
Cc1cc(=O)oc2cc(OCCn3c(C)nn(-c4ccc(Cl)cc4)c3=O)ccc12,growth at 10 µM,[1],52%
same,growth at 10 µM,[2],-6%
same,growth at 10 µM,[3],37%
same,growth at 1 µM,[4],67%
same,inhibition of growth at 10 µM,[5],61.2%
same,inhibition of growth at 10 µM,[6],85.3%
same,inhibition of growth at 10 µM,[7],49.7%
same,growth inhibition (GI),[8],Active
same,growth at 100 µM,[9],7%
same,growth at 1 µM,[10],80%
same,growth at 1 µM,[11],58%
same,growth at 0.1 µM,[12],104%
same,growth at 0.1 µM,[13],90%
same,growth at 0.1 µM,[14],112%
same,growth at 0.1 µM,[15],92%
same,growth at 100 µM,[16],-7%
same,growth at 100 µM,[17],24%
same,growth at 100 µM,[18],12%
same,GI50,[19],1650 nM
same,TGI,[19],9940 nM
same,CC50,[19]; [30],> 1000 nM
same,GI50,[20],1640 nM
same,TGI,[20],> 1000 nM
same,CC50,[20]; [30],> 1000 nM
same,growth at 100 µM,[21],23%
same,growth at 100 µM,[22],17%
same,growth at 100 µM,[23],17%
same,growth at 10 µM,[24],51%
same,GI50,[25],3590 nM
same,TGI,[25],> 1000 nM
same,CC50,[25]; [30],> 1000 nM
same,growth at 10 µM,[26],13%
same,growth at 0.01 µM,[27],95%
same,growth at 0.01 µM,[28],95%
same,growth at 0.01 µM,[29],97%
